This note sets out measurements from ChEMBL document CHEMBL3407438, “Discovery of potent, orally bioavailable, small-molecule inhibitors of WNT signaling from a cell-based pathway screen” (J Med Chem, 2015).

The source made the active and inactive calls. No cut-off for these calls is given here. Some results are limits rather than exact numbers.

Data set [1] is described as follows: Clearance in NMRI mouse at 0.2 mg/kg, iv. In kind it is ADME, organism-based. Set-up: dose 0.2 mg/kg, route intravenous. The following applies: in vivo. In a few lines:
(§1)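 Female NMRI mice (n = 5) given a single iv bolus (0.2 mg/kg per compound) or oral gavage (0.5 mg/kg per compound) as a cassette, in DMSO/PEG 200/water. Serial retro-orbital blood was drawn under isoflurane from 3 animals per route at 0.1 (iv), 0.25 (po), 0.5, 1, 2, 4 and 6 h. Plasma was quantified by LC–MS/MS.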

Data set [2] can be described thus: Volume of distribution at steady state in NMRI mouse at 0.2 mg/kg, iv. The arrangement: dose 0.2 mg/kg, route intravenous. Particulars: in vivo, read-out: Vdss. In kind it is ADME, organism-based. In outline: as §1
Data set [3] is described as follows: Tmax in NMRI mouse at 0.2 mg/kg, iv. Type of data set: ADME, organism-based. Set-up: dose 0.2 mg/kg, route intravenous. The following applies: in vivo. In outline:
as §1

A short description of data set [4]: AUC in NMRI mouse at 0.2 mg/kg, iv. In kind it is ADME, organism-based. The following applies: plasma. The arrangement: dose 0.2 mg/kg, route intravenous. In outline: as §1
A short description of data set [5]: Half life in NMRI mouse at 0.2 mg/kg, iv. Set-up: dose 0.2 mg/kg, route intravenous. The following applies: in vivo. Type of data set: ADME, organism-based. In a few lines:
as §1

Data set [6] in a line: Tmax in NMRI mouse at 0.5 mg/kg, po. Type of data set: ADME, organism-based. The arrangement: dose 0.5 mg/kg, route oral. The following applies: in vivo. In a few lines:
as §1

Data set [7] in a line: AUC in NMRI mouse at 0.5 mg/kg, po. In kind it is ADME, organism-based. The arrangement: dose 0.5 mg/kg, route oral. The following applies: plasma. In a few lines:
as §1

Data set [8] can be described thus: Tmax in Wistar rat at 0.2 mg/kg, iv. Type of data set: ADME, organism-based. Set-up: dose 0.2 mg/kg, route intravenous. The following applies: in vivo. In outline: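 Male Wistar rats (n = 6) received cassette dosing, either iv bolus at 0.2 mg/kg or oral gavage at 0.5 mg/kg per compound, in DMSO/PEG 200/water. Plasma levels were measured by UPLC–MS/MS.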
For data set [9], the target named is T1, Poly [ADP-ribose] polymerase tankyrase-1 (Homo sapiens, UniProt O95271).
T1 sequence (O95271 whole entry): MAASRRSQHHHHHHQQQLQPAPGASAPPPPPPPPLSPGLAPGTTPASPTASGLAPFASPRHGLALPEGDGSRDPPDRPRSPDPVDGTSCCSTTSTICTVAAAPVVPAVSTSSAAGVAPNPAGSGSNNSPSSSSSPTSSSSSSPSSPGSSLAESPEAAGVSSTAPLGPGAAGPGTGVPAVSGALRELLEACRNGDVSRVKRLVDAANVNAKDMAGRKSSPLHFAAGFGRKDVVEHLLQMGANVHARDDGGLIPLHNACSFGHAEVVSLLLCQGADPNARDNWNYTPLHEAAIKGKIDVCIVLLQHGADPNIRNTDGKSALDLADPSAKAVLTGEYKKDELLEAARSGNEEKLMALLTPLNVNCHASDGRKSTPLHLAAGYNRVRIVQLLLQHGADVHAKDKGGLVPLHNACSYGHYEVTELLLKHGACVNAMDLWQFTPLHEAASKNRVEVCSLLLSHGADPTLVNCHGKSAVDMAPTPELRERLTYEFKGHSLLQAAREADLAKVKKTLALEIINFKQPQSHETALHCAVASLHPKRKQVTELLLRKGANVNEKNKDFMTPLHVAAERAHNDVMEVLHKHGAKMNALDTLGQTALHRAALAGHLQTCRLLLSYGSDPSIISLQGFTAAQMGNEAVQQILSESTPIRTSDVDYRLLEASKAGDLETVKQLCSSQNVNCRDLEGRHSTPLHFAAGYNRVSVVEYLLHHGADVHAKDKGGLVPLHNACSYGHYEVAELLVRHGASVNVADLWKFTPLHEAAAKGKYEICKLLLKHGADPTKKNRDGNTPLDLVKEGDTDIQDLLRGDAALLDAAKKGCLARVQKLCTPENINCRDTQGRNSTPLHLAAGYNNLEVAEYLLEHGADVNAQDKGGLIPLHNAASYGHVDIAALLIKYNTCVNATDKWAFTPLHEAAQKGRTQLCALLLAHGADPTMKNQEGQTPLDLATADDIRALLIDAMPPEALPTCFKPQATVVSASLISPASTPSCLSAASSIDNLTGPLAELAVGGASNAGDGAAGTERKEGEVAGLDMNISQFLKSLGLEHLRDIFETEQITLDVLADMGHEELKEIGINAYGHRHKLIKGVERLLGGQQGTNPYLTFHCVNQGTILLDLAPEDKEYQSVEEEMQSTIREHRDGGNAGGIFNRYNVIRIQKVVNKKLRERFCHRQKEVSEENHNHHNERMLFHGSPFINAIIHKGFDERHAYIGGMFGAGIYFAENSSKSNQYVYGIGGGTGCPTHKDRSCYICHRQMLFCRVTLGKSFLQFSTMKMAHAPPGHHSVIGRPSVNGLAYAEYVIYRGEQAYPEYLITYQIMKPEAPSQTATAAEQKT
Kind of data set: Inhibition of GST-tagged TNKS1 (1023 to 1327 aa) (unknown origin) after 90 mins by HTRF assay. A general note: Time-resolved FRET reads energy transfer from a long-lived donor to a nearby acceptor.

Data set [10] in a line: Thermodynamic aqueous solubility of the compound in phosphate buffer at pH 7.4. Type of data set: physicochemical. In a few lines:
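Kinetic and thermodynamic aqueous solubilities were measured in phosphate buffer at pH 7.4.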

Data set [11] concerns the target Cytochrome P450 3A4 (Homo sapiens, UniProt P08684). Kind of data set: Inhibition of CYP3A4 (unknown origin). Particulars: human. In kind it is ADME.
In data set [12] the test system is COLO 205. The experiment in a line: Effect on TCF1 level in human COLO205-F1756 clone 4 cells harboring APC mutant and TCF/LEF responsive element at 350 nM by immunoblotting. In kind it is functional, cell-based. A general note: In western blotting, separated proteins are transferred to a membrane and probed.
For data set [13], the system named is COLO 205. Kind of data set: Effect on TCF4 level in human COLO205-F1756 clone 4 cells harboring APC mutant and TCF/LEF responsive element at 350 nM by immunoblotting. Type of data set: functional, cell-based.
A short description of data set [14]: Antitumor activity against human COLO205-F1756 clone 4 cells harboring APC mutant xenografted in CrTac:NCr-Foxn1nu mouse assessed as reduction in tumor weight at 70 mg/kg, po bid for 9 days relative to control. In kind it is functional, COLO 205. Set-up: scale not given: the % may be the effect or the level left. In outline:
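Female athymic nude mice were implanted sc in the flank with 3 million COLO205-F1756 clone 4 cells. At about 100 mm3, groups of n = 8 were gavaged at 70 mg/kg bid or with vehicle (10% DMSO, 5% Tween 20 in saline). Luminescent flux was imaged after sc D-luciferin 2 and 6 h post final dose, then tumours were excised and weighed. Mann–Whitney U test.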

Cytochrome P450 3A4, sequence (P08684 whole entry): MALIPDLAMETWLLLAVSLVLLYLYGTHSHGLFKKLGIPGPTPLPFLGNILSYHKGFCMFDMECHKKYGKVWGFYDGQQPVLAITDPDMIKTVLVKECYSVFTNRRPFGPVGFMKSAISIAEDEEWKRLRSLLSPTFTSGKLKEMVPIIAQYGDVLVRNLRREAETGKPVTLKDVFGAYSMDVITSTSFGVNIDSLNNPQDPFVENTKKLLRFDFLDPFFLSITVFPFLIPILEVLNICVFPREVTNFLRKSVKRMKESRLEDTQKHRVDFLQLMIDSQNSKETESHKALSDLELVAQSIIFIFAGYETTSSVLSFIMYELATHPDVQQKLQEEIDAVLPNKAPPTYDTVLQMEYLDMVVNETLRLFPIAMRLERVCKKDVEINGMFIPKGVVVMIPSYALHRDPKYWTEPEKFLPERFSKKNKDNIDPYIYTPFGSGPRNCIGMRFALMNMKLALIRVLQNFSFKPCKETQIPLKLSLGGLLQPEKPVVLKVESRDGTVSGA

Consider `Cn1cc(-c2ccc(-c3cncc(Cl)c3N3CCC4(CCNC4=O)CC3)cc2)cn1`, for which the clearance – broadly, the volume of plasma or blood freed of the substance per unit of time – in [1] stood at 31 mL/min/kg. Moreover, the Vd in [2] was 1.1 L/kg. The time of peak concentration (Tmax) – broadly, the time from dosing to the highest level – in data set [3] turned out to be 6 min; in [6] it was 15 min; in [8], 6 min. Moreover, the exposure (AUC) (in general, the area under the concentration-time curve, a measure of exposure) amounted to 107 ng·h/mL in data set [4] and 143 ng·h/mL in data set [7]. In addition, the half-life (usually the time in which the quantity being followed falls by half) in [5] is 33 min. In [9], the 50% inhibitory concentration (IC50) (in general, the concentration that gives 50% inhibition) is greater than 10 µM. The compound further gave a Therm_solubility in [10] of 6 µg/mL. Further, the “inhibition (INH)” value in data set [11] is given as “Not Active”. Besides, the outcome in data set [12] and in data set [13] was inactive. For the same compound, in data set [14], the Activity turned out to be 37.5%.
